Source: ChEMBL document CHEMBL4699489, “Optimized Opioid-Neurotensin Multitarget Peptides: From Design to Structure-Activity Relationship Studies” (J Med Chem, 2020)
Numbered stars: 1 amine (or outer) side, 2 acyl side, 3 side chain; on linkers, the order of the positions; unused ones are H or OH. Square brackets hold non-standard residues; d marks the D form. Peptide text beside a SMILES is read from it. X1 = O=C1[C@@H](N[*:1])Cc2ccccc2CN1CCC(=O)[*:2]; X2 = O=C([C@@H]1Cc2cc(O)ccc2CN1[*:1])[*:2]; Dmt = Cc1cc(O)cc(C)c1C[C@H](N)C(=O)O; Tle = CC(C)(C)[C@H](N)C(=O)O; β3hK = NCCCC[C@H](N)CC(=O)O

What was measured:
Mu-type opioid receptor [1] = target: T1, Mu-type opioid receptor (Homo sapiens, UniProt P35372); assay: Displacement of [3H]-DAMGO from recombinant human mu opioid receptor expressed in CHO cell membrane incubated for 60 mins by liquid scintillation counting method; type: cell membranes
T1 sequence (P35372 whole entry): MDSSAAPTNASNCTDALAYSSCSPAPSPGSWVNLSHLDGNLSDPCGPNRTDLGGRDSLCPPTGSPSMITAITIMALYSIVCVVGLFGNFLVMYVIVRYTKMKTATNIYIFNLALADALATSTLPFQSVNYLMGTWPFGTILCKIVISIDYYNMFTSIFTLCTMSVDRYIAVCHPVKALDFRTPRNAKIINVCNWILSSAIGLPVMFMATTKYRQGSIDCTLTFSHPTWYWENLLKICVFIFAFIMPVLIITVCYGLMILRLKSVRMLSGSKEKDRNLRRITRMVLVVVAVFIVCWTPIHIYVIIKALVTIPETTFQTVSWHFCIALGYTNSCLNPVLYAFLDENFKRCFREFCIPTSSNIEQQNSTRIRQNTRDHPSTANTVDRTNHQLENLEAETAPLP
Outline: (§1)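 Membranes from CHO-hMOR, -hDOR or -hKOR cells, homogenized and washed in 50 mM Tris-HCl pH 7.4. Membranes (15–20 μg) incubated with [3H]DAMGO (MOR), [3H]diprenorphine (DOR) or [3H]U69,593 (KOR) plus graded peptide, 60 min at 25 °C. Nonspecific binding with 1–10 μM of the unlabelled ligand. GF/C filtration, scintillation counting. Ki by Cheng–Prusoff. Duplicate, three independent experiments.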

[2] = target: T2, Delta-type opioid receptor (Homo sapiens, UniProt P41143); assay: Displacement of [3H]-Diprenorphine from recombinant human delta opioid receptor expressed in CHO cell membrane incubated for 60 mins by liquid scintillation counting method; type: cell membranes; outline: as §1
T2 sequence (P41143 whole entry): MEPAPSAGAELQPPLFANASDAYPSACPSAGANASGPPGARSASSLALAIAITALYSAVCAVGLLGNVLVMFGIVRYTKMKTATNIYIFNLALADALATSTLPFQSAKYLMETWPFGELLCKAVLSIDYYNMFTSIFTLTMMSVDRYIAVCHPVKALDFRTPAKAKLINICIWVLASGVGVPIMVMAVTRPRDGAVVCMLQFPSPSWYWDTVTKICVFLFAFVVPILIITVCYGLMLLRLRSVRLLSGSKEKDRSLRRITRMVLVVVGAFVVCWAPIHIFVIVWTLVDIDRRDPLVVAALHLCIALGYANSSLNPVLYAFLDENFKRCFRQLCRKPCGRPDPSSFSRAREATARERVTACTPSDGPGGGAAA

[3] = target: T3, Kappa-type opioid receptor (Homo sapiens, UniProt P41145); assay: Displacement of [3H]-U69593 from recombinant human kappa opioid receptor expressed in CHO cell membrane incubated for 60 mins by liquid scintillation counting method; type: cell membranes; outline: as §1
T3 sequence (P41145 whole entry): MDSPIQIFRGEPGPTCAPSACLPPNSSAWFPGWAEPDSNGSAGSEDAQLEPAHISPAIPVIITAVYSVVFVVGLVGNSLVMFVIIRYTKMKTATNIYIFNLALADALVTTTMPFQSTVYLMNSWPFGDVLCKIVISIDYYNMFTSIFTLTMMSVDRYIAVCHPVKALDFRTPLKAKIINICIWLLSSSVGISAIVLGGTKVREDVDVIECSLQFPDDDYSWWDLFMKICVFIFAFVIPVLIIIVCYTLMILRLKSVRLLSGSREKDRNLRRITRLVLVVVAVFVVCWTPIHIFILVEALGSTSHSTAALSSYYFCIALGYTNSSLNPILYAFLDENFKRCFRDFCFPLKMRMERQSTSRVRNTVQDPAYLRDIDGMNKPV

[4] = target: T4, Neurotensin receptor type 1 (Homo sapiens, UniProt P30989); assay: Displacement of [125I]-neurotensin from human recombinant NTS1 stably expressed in CHO-K1 cell membranes incubated for 60 mins by gamma counter method
T4 sequence (P30989 whole entry): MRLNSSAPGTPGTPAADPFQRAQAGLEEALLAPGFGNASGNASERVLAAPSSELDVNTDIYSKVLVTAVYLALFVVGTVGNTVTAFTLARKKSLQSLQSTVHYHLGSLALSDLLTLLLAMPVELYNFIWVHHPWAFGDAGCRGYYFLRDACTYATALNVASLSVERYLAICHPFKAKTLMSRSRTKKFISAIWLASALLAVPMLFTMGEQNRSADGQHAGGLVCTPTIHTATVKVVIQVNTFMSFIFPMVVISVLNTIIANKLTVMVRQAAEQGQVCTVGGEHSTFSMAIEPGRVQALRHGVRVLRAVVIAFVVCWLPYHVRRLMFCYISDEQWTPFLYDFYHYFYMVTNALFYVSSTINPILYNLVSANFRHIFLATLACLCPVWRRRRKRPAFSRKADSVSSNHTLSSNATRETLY

[5] = target: Neurotensin receptor type 2 (Homo sapiens, UniProt O95665); assay: Displacement of [125I]-neurotensin from human recombinant NTS2 stably expressed in human 1321N1 cell membranes incubated for 60 mins by gamma counter method
Neurotensin receptor type 2, sequence (O95665 whole entry): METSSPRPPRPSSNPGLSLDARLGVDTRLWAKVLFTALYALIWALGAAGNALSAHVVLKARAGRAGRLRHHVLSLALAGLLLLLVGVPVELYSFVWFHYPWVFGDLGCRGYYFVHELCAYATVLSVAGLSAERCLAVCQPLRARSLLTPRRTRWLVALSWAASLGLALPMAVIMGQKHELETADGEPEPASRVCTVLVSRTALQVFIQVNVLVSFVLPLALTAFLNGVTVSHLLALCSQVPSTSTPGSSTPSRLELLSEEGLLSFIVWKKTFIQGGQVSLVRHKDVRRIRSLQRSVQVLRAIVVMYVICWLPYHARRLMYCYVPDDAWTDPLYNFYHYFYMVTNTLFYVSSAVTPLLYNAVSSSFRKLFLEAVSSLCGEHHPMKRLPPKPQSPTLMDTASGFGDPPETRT

Mu-type opioid receptor [6] = target: T1, Mu-type opioid receptor; assay: Potency index, ratio of PK20 Ki to test compound Ki for displacement of [3H]-DAMGO from recombinant human mu opioid receptor expressed in CHO cell membranes
Mu-type opioid receptor [7] = target: T1, Mu-type opioid receptor; assay: Agonist activity at human MOR stably expressed in CHO cell membranes assessed as stimulation of [35S]-GTPgammaS binding incubated for 1 hr by liquid scintillation counting assay; type: functional
Outline: (§2)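 Membranes from CHO cells stably expressing hMOR, hDOR or hKOR, prepared in 20 mM HEPES, 10 mM MgCl2, 100 mM NaCl, pH 7.4. Membranes (5–10 μg) incubated with 0.05 nM [35S]GTPγS, 10 μM GDP and graded peptide concentrations, 60 min at 25 °C. Nonspecific binding with 10 μM GTPγS, basal without ligand. GF/B filtration, scintillation counting. EC50 and Emax by nonlinear regression; Emax relative to DAMGO, DPDPE or U69,593. Duplicate, three independent experiments.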

Mu-type opioid receptor [8] = target: T1, Mu-type opioid receptor; assay: Agonist activity at human MOR expressed in CHO cell membranes assessed as stimulation of [35S]-GTPgammaS binding incubated for 1 hr by liquid scintillation counting assay relative to DAMGO; type: functional; conditions: filed as agonist, time 60.0 min; outline: as §2
Mu-type opioid receptor [9] = target: T1, Mu-type opioid receptor; assay: Agonist activity at human MOR expressed in human U2OS cells assessed as increase in beta arrestin2 recruitment incubated for 90 mins by pathhunter beta-arrestin assay; type: cell-based
Outline: (§3)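 U2OS cells stably coexpressing hMOR and enzyme acceptor-tagged β-arrestin-2, seeded at 5000 cells/well and kept 24 h at 37 °C. Graded peptide concentrations in PBS added for 90 min at 37 °C, then detection mix for 60 min at room temperature. Chemiluminescence read-out. EC50 and Emax (relative to DAMGO) by nonlinear regression. Duplicate, three independent experiments.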

Mu-type opioid receptor [10] = target: T1, Mu-type opioid receptor; assay: Agonist activity at human MOR expressed in human U2OS cells assessed as increase in beta arrestin2 recruitment incubated for 90 mins by pathhunter beta-arrestin assay relative to DAMGO; type: cell-based; conditions: filed as partial agonist; outline: as §3
[11] = target: T2, Delta-type opioid receptor; assay: Agonist activity at human DOR stably expressed in CHO cell membranes assessed as stimulation of [35S]-GTPgammaS binding incubated for 1 hr by liquid scintillation counting assay; type: functional; outline: as §2
[12] = target: T2, Delta-type opioid receptor; assay: Agonist activity at human DOR stably expressed in CHO cell membranes assessed as stimulation of [35S]-GTPgammaS binding incubated for 1 hr by liquid scintillation counting assay relative to DPDPE; type: functional; conditions: filed as agonist, time 60.0 min; outline: as §2
[13] = target: T3, Kappa-type opioid receptor; assay: Agonist activity at human KOR stably expressed in CHO cell membranes assessed as stimulation of [35S]-GTPgammaS binding incubated for 1 hr by liquid scintillation counting assay; type: functional; outline: as §2
[14] = target: T3, Kappa-type opioid receptor; assay: Agonist activity at human KOR stably expressed in CHO cell membranes assessed as stimulation of [35S]-GTPgammaS binding incubated for 1 hr by liquid scintillation counting assay relative to U69593; type: functional; conditions: time 60.0 min; outline: as §2
[15] = target: T4, Neurotensin receptor type 1; assay: Agonist activity at human NTS1 expressed in HEK293 cells co-expressing Galphaq/RlucII/GFP10-Ggamma1/Gbeta1 assessed as increase in Galphaq activation incubated for 10 mins in presence of coelenterazine 400A by BRET assay; type: cell-based
[16] = target: T4, Neurotensin receptor type 1; assay: Agonist activity at human NTS1 expressed in HEK293 cells co-expressing Galphaq/RlucII/GFP10-Ggamma1/Gbeta1 assessed as increase in Gq activation incubated for 10 mins in presence of coelenterazine 400A by BRET assay relative to NT (8-13); type: cell-based

SMILES	Ki (Mu-type opioid receptor [1])	Ki [2]	Ki [3]	Ki [4]	Ki [5]	Ratio Ki (Mu-type opioid receptor [6])	EC50 (Mu-type opioid receptor [7])	Emax (Mu-type opioid receptor [8])	EC50 (Mu-type opioid receptor [9])	Emax (Mu-type opioid receptor [10])	EC50 [11]	Emax [12]	EC50 [13]	Emax [14]	EC50 [15]	Emax [16]
Cc1cc(O)cc(C)c1C[C@H](NC(=O)[C@@H]1CCCN1C(=O)[C@H](CCCCN)NC(=O)C[C@H](CCCCN)NC(=O)CCN1Cc2ccccc2C[C@H](NC(=O)[C@@H](CCCNC(=N)N)NC(=O)[C@@H](N)Cc2c(C)cc(O)cc2C)C1=O)C(=O)N[C@H](C(=O)N[C@@H](CC(C)C)C(=O)O)C(C)(C)C (H-[Dmt][dR][X1][β3hK]KP[Dmt][Tle]L-OH)	7.12 nM	48.6 nM	208 nM	15 nM	0.32 nM	2	65.4 nM	97%	3040 nM	69%	248 nM	97%	239 nM	36%	1.8 nM	112%
Cc1cc(O)cc(C)c1C[C@H](N)C(=O)N[C@H](CCCNC(=N)N)C(=O)N[C@H]1Cc2ccccc2CN(CCC(=O)N[C@@H](CCCNC(=N)N)C(=O)N[C@@H](CCCNC(=N)N)C(=O)N2CCC[C@H]2C(=O)N[C@@H](Cc2ccc(O)cc2)C(=O)N[C@H](C(=O)N[C@@H](CC(C)C)C(=O)O)C(C)(C)C)C1=O (H-[Dmt][dR][X1]RRPY[Tle]L-OH)	1.32 nM	56.4 nM	78.6 nM	0.43 nM	0.09 nM	2	12.8 nM	94%	1330 nM	72%	301 nM	106%	514 nM	34%	0.24 nM	111%
Cc1cc(O)cc(C)c1C[C@H](N)C(=O)N[C@H](CCCNC(=N)N)C(=O)N[C@H]1Cc2ccccc2CN(CCC(=O)N[C@@H](CCCCN)C(=O)N[C@@H](CCCCN)C(=O)N2CCC[C@H]2C(=O)N2Cc3ccc(O)cc3C[C@H]2C(=O)N[C@H](C(=O)N[C@@H](CC(C)C)C(=O)O)C(C)(C)C)C1=O (H-[Dmt][dR][X1]KKP[X2][Tle]L-OH)	6.24 nM	209 nM	150 nM	6830 nM	75 nM	2	45.6 nM	94%	2160 nM	66%	842 nM	91%	1560 nM	20%		
Cc1cc(O)cc(C)c1C[C@H](N)C(=O)N[C@H](CCCNC(=N)N)C(=O)N[C@H]1Cc2ccccc2CN(CCC(=O)N[C@@H](CCCCN)C(=O)N[C@@H](CCCCN)C(=O)N2CCC[C@H]2C(=O)N[C@@H](Cc2ccc(O)cc2)C(=O)N[C@H](C(=O)N[C@@H](CC(C)C)C(=O)O)C(C)(C)C)C1=O (H-[Dmt][dR][X1]KKPY[Tle]L-OH)	4.89 nM	213 nM	201 nM	2.3 nM	0.29 nM	2	64.6 nM	99%	2460 nM	67%	1320 nM	87%	1650 nM	31%	0.26 nM	99%
Cc1cc(O)cc(C)c1C[C@H](NC(=O)[C@@H]1CCCN1C(=O)[C@H](CCCCN)NC(=O)[C@H](CCCCN)NC(=O)CCN1Cc2ccccc2C[C@H](NC(=O)[C@@H](CCCNC(=N)N)NC(=O)[C@@H](N)Cc2c(C)cc(O)cc2C)C1=O)C(=O)N[C@H](C(=O)N[C@@H](CC(C)C)C(=O)O)C(C)(C)C (H-[Dmt][dR][X1]KKP[Dmt][Tle]L-OH)	7.15 nM	276 nM	138 nM	13 nM	0.16 nM	2	48.7 nM	95%	1960 nM	62%	898 nM	60%	1570 nM	22%	3.9 nM	109%
Cc1cc(O)cc(C)c1C[C@H](NC(=O)[C@@H]1CCCN1C(=O)[C@H](CCCNC(=N)N)NC(=O)[C@@H](N)CCCNC(=N)N)C(=O)N[C@H](C(=O)N[C@@H](CC(C)C)C(=O)O)C(C)(C)C				13.4 nM	3 nM											
